Measurements published in ChEMBL document CHEMBL1140307, “Design and synthesis of alpha-aryloxyphenylacetic acid derivatives: a novel class of PPARalpha/gamma dual agonists with potent antihyperglycemic and lipid modulating activity” (J Med Chem, 2005).

How the values were obtained:
[1] = target: T1, Peroxisome proliferator-activated receptor alpha (Homo sapiens, UniProt Q07869); test: In vitro binding affinity for human PPAR alpha
T1 sequence (Q07869 whole entry): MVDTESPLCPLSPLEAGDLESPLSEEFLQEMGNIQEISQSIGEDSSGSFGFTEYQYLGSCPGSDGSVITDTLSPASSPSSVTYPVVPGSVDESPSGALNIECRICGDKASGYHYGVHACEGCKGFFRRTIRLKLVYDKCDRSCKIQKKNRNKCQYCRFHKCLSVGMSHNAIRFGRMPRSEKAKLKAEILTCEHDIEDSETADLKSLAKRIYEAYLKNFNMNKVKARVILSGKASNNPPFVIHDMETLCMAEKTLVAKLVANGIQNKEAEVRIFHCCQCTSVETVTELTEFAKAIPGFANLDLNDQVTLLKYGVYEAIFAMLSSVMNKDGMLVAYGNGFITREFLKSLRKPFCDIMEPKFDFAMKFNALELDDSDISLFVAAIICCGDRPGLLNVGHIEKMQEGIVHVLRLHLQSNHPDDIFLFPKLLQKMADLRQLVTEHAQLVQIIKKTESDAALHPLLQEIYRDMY

[2] = target: T2, Peroxisome proliferator-activated receptor gamma (Homo sapiens, UniProt P37231); test: In vitro binding affinity for human PPAR gamma
T2 sequence (P37231 whole entry): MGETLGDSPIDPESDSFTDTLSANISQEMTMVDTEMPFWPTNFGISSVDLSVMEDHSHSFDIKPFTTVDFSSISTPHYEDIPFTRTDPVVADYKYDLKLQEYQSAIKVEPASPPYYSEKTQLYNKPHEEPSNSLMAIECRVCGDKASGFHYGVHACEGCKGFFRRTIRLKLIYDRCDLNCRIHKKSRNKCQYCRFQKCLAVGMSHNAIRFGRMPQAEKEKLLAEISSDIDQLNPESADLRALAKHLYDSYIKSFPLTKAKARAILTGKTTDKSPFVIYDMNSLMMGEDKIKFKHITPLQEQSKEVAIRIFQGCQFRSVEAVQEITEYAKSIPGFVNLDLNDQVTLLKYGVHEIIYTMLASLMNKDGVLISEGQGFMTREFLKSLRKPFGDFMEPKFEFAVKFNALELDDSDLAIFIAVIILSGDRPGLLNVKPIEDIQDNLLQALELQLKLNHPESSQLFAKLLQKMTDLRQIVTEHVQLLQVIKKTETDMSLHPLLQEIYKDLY

[3] = target: T2, Peroxisome proliferator-activated receptor gamma; test: Agonist response against human PPAR gamma in transactivation assay; type: functional
[4] = target: T1, Peroxisome proliferator-activated receptor alpha; test: Agonist response against human PPAR alpha in transactivation assay
Rattus norvegicus [5] = test: Effect (150 mg/kg) on PPAR gamma- mediated effects measured as change in brown adipose tissue weight in rats; type: functional
Outline: (§1)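 Male Sprague-Dawley rats (about 200 g, n = 6) were fed rodent chow and gavaged once daily for 2 weeks with compound in 0.5% methylcellulose. Body weight was recorded on days 1, 4, 6, 8, 11 and 14. Rats were euthanized with CO2 24 h after the last dose, and BAT, heart and liver were weighed. Blood was taken by heart puncture for hematocrit. Results are mean ± SD versus vehicle.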

[6] = Oral bioavailability in dog; type: ADME, organism-based, Canis lupus familiaris; conditions: in vivo
Outline: (§2)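 Male Sprague-Dawley rats (n = 3) and male adult Beagle dogs (n = 4) were fasted overnight. They received either a 2 mg/kg oral gavage dose or a 0.5 mg/kg IV bolus. Blood was drawn into heparin tubes from a femoral arterial cannula (rat) or the jugular vein (dog) at set time points. Plasma was acidified with 0.5 M formate pH 3.0, stored at -70 °C and quantified by LC-MS/MS.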

Rattus norvegicus [7] = test: Effect (150 mg/kg) on PPAR gamma- mediated effects measured as change in body weight in rats; type: functional; outline: as §1
Rattus norvegicus [8] = test: Effect (150 mg/kg) on PPAR gamma- mediated effects measured as change in liver weight in rats; type: functional; outline: as §1
[9] = Oral bioavailability in rat; type: ADME, organism-based; conditions: in vivo; outline: as §2
Cricetinae gen. sp. [10] = test: Percentage change in the serum triglyceride upon administration of compound (10 mpk) in hamster; type: functional
Outline: (§3)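 Male Golden Syrian hamsters were fed normal rodent chow and dosed orally once daily with compound. Serum total cholesterol and triglyceride were measured and expressed as percent change versus vehicle controls.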

Cricetinae gen. sp. [11] = test: Percentage change in the serum cholesterol upon administration of compound (10 mpk) in hamster; type: functional; outline: as §3
[12] = Area under concentration time curve of compound when administered perorally at a dose of 2 mg/kg to rats; type: ADME, organism-based; parameters: dose 2 mg/kg, route oral; conditions: rat, in vivo, po; outline: as §2
Rattus norvegicus [13] = test: Effect (150 mg/kg) on PPAR gamma- mediated effects measured as change in heart weight in rats; type: functional; outline: as §1
[14] = Area under concentration time curve of compound when administered perorally at a dose of 2 mg/kg to dogs; type: ADME, organism-based, Canis lupus familiaris; parameters: dose 2 mg/kg, route oral; conditions: dog, in vivo, po; outline: as §2
Rattus norvegicus [15] = test: Effect (150 mg/kg) on PPAR gamma- mediated effects measured as change in hematocrit weight in rats; type: functional; outline: as §1
[16] = target: T3, Peroxisome proliferator-activated receptor gamma (Homo sapiens) (UniProt P37231); test: Maximal activation of human Peroxisome proliferator activated receptor gamma
T3 sequence (whole entry): T2 sequence (P37231 whole entry)
Outline: (§4)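 Cell-based transactivation assay using GAL4-PPAR chimeric receptors with a reporter gene carrying a GAL4 response element. The top concentration tested was 3 µM. Values are the mean of three determinations.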

[17] = target: T4, Peroxisome proliferator-activated receptor alpha (Homo sapiens) (UniProt Q07869); test: Maximal activation of human Peroxisome proliferator activated receptor alpha; outline: as §4
T4 sequence (whole entry): T1 sequence (Q07869 whole entry)

Mesocricetus auratus = species: Mesocricetus auratus; test: Effect (10 mpk) on serum triglyceride in hamster
Cricetinae gen. sp. [18] = test: Effect (10 mpk) on serum cholesterol in hamster; type: functional
Outline: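 Male Golden Syrian hamsters on normal rodent chow, dosed orally with test compound (9 days per table legend). Serum total cholesterol and triglyceride were measured in mg/dL. Values are group means, expressed as % change versus the vehicle-treated control group.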

[19] = Half life when administered intravenously at a dose of 0.5 mg/kg to dogs; type: ADME, organism-based, Canis lupus familiaris; parameters: dose 0.5 mg/kg, route intravenous; conditions: dog, in vivo, iv; outline: as §2
[20] = Half life when administered intravenously at a dose of 0.5 mg/kg to rats; type: ADME, organism-based; parameters: dose 0.5 mg/kg, route intravenous; conditions: rat, in vivo, iv; outline: as §2
Canis familiaris = test: Percentage change in the serum cholesterol upon administration of compound (10 mpk) in dogs

| SMILES | IC50 [1] | IC50 [2] | EC50 [3] | EC50 [4] | further results |
| --- | --- | --- | --- | --- | --- |
| CCC(=O)c1cc(C(C)CC)c(OC(C(=O)O)c2ccccc2)c(C(C)CC)c1 (stereo not drawn) | 6120 nM | > 50000 nM | – | – | – |
| CCCc1cc(C(=O)c2ccccc2)cc(CCC)c1OC(C(=O)O)c1ccccc1 (stereo not drawn) | 800 nM | 4680 nM | – | – | – |
| CCCc1cc2c(oc(=O)n2C(C)C)c(CCC)c1O[C@H](C(=O)O)c1ccccc1 | 550 nM | 1790 nM | – | – | – |
| CCCc1cc2c(oc(=O)n2CC)c(CCC)c1O[C@H](C(=O)O)c1ccc(C(C)C)cc1 | 74 nM | 99 nM | 120 nM | 290 nM | BAT (Rattus norvegicus [5]): 0.24 g; bioavailability [6]: 35%; Body weight (Rattus norvegicus [7]): 283 g; Liver weight (Rattus norvegicus [8]): 22.4 g; bioavailability [9]: 72%; Change (Cricetinae gen. sp. [10]): -6%; Change (Cricetinae gen. sp. [11]): -25%; AUC [12]: 127 µM·h; Heart weight (Rattus norvegicus [13]): 1.1 g; AUC [14]: 9.1 µM·h; Hematocrit (Rattus norvegicus [15]): 45.6% |
| CCCc1cc(C(=O)CC)cc(CCC)c1O[C@H](C(=O)O)c1ccc(C(F)(F)F)cc1 | 89 nM | 210 nM | – | 250 nM | – |
| CCCc1cc(C(=O)CC)cc(Cl)c1O[C@H](C(=O)O)c1ccc(C(C)C)cc1 | 260 nM | 220 nM | 360 nM | 260 nM | – |
| CCCc1cc2c(oc(=O)n2CC)c(CCC)c1O[C@H](C(=O)O)c1ccc(Cl)cc1 | 260 nM | 220 nM | – | – | – |
| CCCc1cc2c(oc(=O)n2CC(F)(F)F)c(CCC)c1O[C@H](C(=O)O)c1ccc(C(C)C)cc1 | 100 nM | 110 nM | 140 nM | 310 nM | – |
| CCCc1cc(C(=O)CC)cc(CCC)c1O[C@H](C(=O)O)c1ccc(CC(C)C)cc1 | 58 nM | 220 nM | 180 nM | 39 nM | Maximal activation [16]: 66%; Maximal activation [17]: 807% |
| CCC(=O)c1ccc(OC(C(=O)O)c2ccccc2)cc1 (stereo not drawn) | > 50000 nM | > 50000 nM | – | – | – |
| CCCc1cc2c(=O)n(C)oc2c(CCC)c1O[C@H](C(=O)O)c1ccc(C(C)C)cc1 | 74 nM | – | 390 nM | 670 nM | Triglyceride level (Mesocricetus auratus): 303 mg/dL; Cholesterol level (Cricetinae gen. sp. [18]): 106 mg/dL; BAT (Rattus norvegicus [5]): 0.24 g; bioavailability [6]: 73%; Body weight (Rattus norvegicus [7]): 278 g; Liver weight (Rattus norvegicus [8]): 20.3 g; half-life [19]: 1.6 h; bioavailability [9]: 73%; half-life [20]: 7.2 h; Change (Canis familiaris): -17.3%; Change (Cricetinae gen. sp. [10]): -9%; Change (Cricetinae gen. sp. [11]): -17%; AUC [12]: 67.5 µM·h; Heart weight (Rattus norvegicus [13]): 1.14 g; AUC [14]: 26.9 µM·h; Hematocrit (Rattus norvegicus [15]): 45.7% |
| CCCc1cc(C(=O)C(C)C)cc(CCC)c1OC(C(=O)O)c1ccccc1 (stereo not drawn) | 160 nM | 3160 nM | – | 250 nM | – |
| CCC(=O)c1cc(C)c(OC(C(=O)O)c2ccccc2)c(C)c1 (stereo not drawn) | 3000 nM | > 50000 nM | – | – | – |
| CCCc1c(O[C@H](C(=O)O)c2ccc(C(C)C)cc2)c(Cl)cc2c1oc(=O)n2CC | 1410 nM | 520 nM | 360 nM | – | – |
| CCCc1cc(C(=O)CC)cc(CCC)c1O[C@@H](C(=O)O)c1ccc(C(C)C)cc1 | 3900 nM | 2980 nM | – | – | – |
| CCCc1cc(C(=O)CC)cc(CCC)c1NC(C(=O)O)c1ccc(C(C)C)cc1 (stereo not drawn) | > 50000 nM | > 50000 nM | – | – | – |
